From ChEMBL document CHEMBL3352483, “Synthesis, structure-activity relationships and biological evaluation of barbigerone analogues as anti-proliferative and anti-angiogenesis agents” (Bioorg Med Chem Lett, 2014)

Experiments:
HUVEC [1] = experiment: Antimigratory activity in HUVEC assessed as migration into wound area at 0.5 uM after 24 hrs relative to vehicle treated control; type: functional, Homo sapiens
Outline: (§1)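 Wound-healing assay. HUVEC monolayers scratched with a pipette, then treated with vehicle or the indicated compound concentrations. Photographs taken at 0 h and 24 h at 50×, and migration rate into the wound calculated. Mean ± SD from three independent experiments.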

[2] = Antiproliferative activity against human HCT116 cells after 24 hrs by MTT assay; type: functional, cell-based; conditions: HCT-116, 24 h
Outline: (§2)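 MTT proliferation assay on HUVECs and on HepG2, A375, U251, B16 and HCT116 cells. Results reported as IC50.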

U-251 = experiment: Antiproliferative activity against human U251 cells after 24 hrs by MTT assay; type: functional, cell-based; conditions: U-251, 24 h; outline: as §2
HUVEC [3] = experiment: Antimigratory activity in HUVEC assessed as migration into wound area at 1 uM after 24 hrs relative to vehicle treated control; type: functional, Homo sapiens; outline: as §1
HUVEC [4] = experiment: Antiangiogenic activity against HUVEC assessed as inhibition of capillary-like tube formation at 5 uM after 8 hrs by Matrigel assay relative to control; type: functional; conditions: Homo sapiens
Outline: (§3)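 HUVECs (1 × 10^4 cells) suspended in EBM-2 with vehicle or compound at 1.0 or 5.0 μM and plated on Matrigel. Incubated 8 h at 37 °C. Capillary networks photographed at 100× and quantified. Inhibition of tube-like structure formation expressed relative to vehicle group.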

A-375 = experiment: Antiproliferative activity against human A375 cells after 24 hrs by MTT assay; type: functional, cell-based; conditions: A-375, 24 h; outline: as §2
HUVEC [5] = experiment: Antiproliferative activity against HUVEC after 24 hrs by MTT assay; type: functional, cell-based; conditions: Homo sapiens; outline: as §2
Danio rerio = organism: Danio rerio; experiment: Antiangiogenic activity in Flk-1-GFP transgenic zebrafish embryo after 24 hrs; type: functional, organism-based
Outline: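 Zebrafish embryos exposed to compound at 1.25 or 2.5 μM, or to vehicle, for 24 h. Read-out is formation of the subintestinal vessel (SIV) basket-like structure, compared with vehicle-treated embryos.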

HUVEC [6] = experiment: Antiangiogenic activity against HUVEC assessed as inhibition of capillary-like tube formation at 1 uM after 8 hrs by Matrigel assay relative to control; type: functional; conditions: Homo sapiens; outline: as §3
HepG2 = experiment: Antiproliferative activity against human HepG2 cells after 24 hrs by MTT assay; type: functional, cell-based; conditions: HepG2, 24 h; outline: as §2
B16 = experiment: Antiproliferative activity against mouse B16 cells after 24 hrs by MTT assay; type: functional, cell-based; conditions: B16, 24 h; outline: as §2

Row | IC50 (U-251) | IC50 (A-375) | IC50 (HepG2) | IC50 (B16) | Structure (SMILES) | Activity (HUVEC [1]) | IC50 [2] | Activity (HUVEC [3]) | inhibition at 5 µM (HUVEC [4]) | IC50 (HUVEC [5]) | inhibition (Danio rerio) | inhibition at 1 µM (HUVEC [6])
1 | 3500 nM | 1580 nM | 280 nM | 1090 nM | COc1cc(OC)c(-c2coc3cc(OCC=C(C)C)ccc3c2=O)cc1OC | 35.36% | 680 nM | 8.45% | 88.3% | 3800 nM | Dose-dependent effect | 78.2%
2 | 4100 nM | 1850 nM | 1770 nM | 1230 nM | COc1cc(OC)c(-c2coc3c4c(ccc3c2=O)OC(C)(C)C=C4)cc1OC | 74.26% | 2360 nM | 1.65% | 65.4% | 7450 nM | Dose-dependent effect | 23.7%
3 | > 10000 nM | 980 nM | 750 nM | 2280 nM | COc1cc(OC)c(-c2coc3cc(OCc4cccc(Cl)c4)ccc3c2=O)cc1OC |  | 1330 nM |  |  | > 10000 nM |  | 
4 | > 10000 nM | > 10000 nM | > 10000 nM | > 10000 nM | COc1cccc(-c2coc3c4c(ccc3c2=O)OC(C)(C)C=C4)c1 |  | > 10000 nM |  |  | > 10000 nM |  | 
